IMP-1 inh-1: inhibitors of Pseudomonas aeruginosa IMP-1 metallo-beta-lactamase; purified IMP-1, nitrocefin hydrolysis, epi-absorbance fluorescence; inhibition, % at 5.6 µM; 290,000 compounds, 0.45% hits; AID 1556;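 active means inhibition above the mean plus 3 SD of all compounds in the same screening run, cut at about 4.5% in these data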
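Test system: recombinant IMP-1 enzyme, purified / Medium: HEPES buffer pH 7.1 with ZnSO4 and Brij 35 / Doses: single dose, 5.6 µM / Times: 25 °C, 15 min preincubation, 25 min reaction / Detection: Epi-absorbance via hydrolysed-nitrocefin quenching of white-plate fluorescence, 480/530 nm, EDTA stop / Evaluation: percent inhibition from optical density relative to buffer-blank wells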
FID counter: counter-screen for HCV NS3 helicase inhibitors: DNA intercalator displacement; DNA fluorescent intercalator displacement, fluorescence; inhibition, % at 7.9 µM; 290,000 compounds, 0.17% hits; in the data active means inhibition above about 37%;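 further: higher means more ethidium bromide displaced from hairpin DNA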
HCV core dimer: HCV core protein dimerization inhibition; 300,000 compounds, 0.33% hits; TR-FRET GST/Flag-core106 dimerization, 1536-well; inhibition, % at 5 µM;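 active means inhibition above the mean of all tested compounds plus 3 SD, set per screening campaign, cut at about 45% in these data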
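Assay system: tagged HCV core106 pair (GST and Flag); medium: KF-containing HEPES buffer, pH 7.45, DTT, CHAPS, BSA; also added: Eu donor and XL665 acceptor anti-tag antibodies; dosing: 5 µM single dose; timing: compound-protein-antibody incubation 4 h at 22.5 °C; signal: TR-FRET 671 and 617 nm emission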
VIM-2 inh: inhibitors of Pseudomonas aeruginosa VIM-2 metallo-beta-lactamase; purified VIM-2, nitrocefin hydrolysis, epi-absorbance fluorescence; inhibition, % at 5.6 µM; 290,000 compounds, 0.89% hits;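 active means inhibition above the mean of all tested compounds plus 3 SD, cutoff set per screening run, cut at about 7.5% in these data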;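 further: red hydrolysis product quenches plate fluorescence so inhibitors raise well fluorescence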
IMP-1 inh-2: blocks IMP-1 metallo-beta-lactamase in VIM-2 selectivity screen. shares compounds with VIM-2 inh. purified IMP-1, nitrocefin hydrolysis, epi-absorbance fluorescence. inhibition, % at 5.6 µM. 1,300 tested, under 10 active. AID 1856; call rule not given here
VIM-2 FRET inh: inhibits VIM-2 in FRET assay to exclude epi-absorbance artifacts; shares compounds with VIM-2 inh; purified VIM-2, CCF2 FRET substrate hydrolysis; inhibition, % at 5.6 µM; 1,300 compounds, 23% hits;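 active means inhibition above the mean of all tested compounds plus 3 SD, cut at about 19% in these data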
TEM-1 inh: TEM-1 inhibition, counter-screen for VIM-2 inhibitors. 1,300 compounds, 3% hits. Purified TEM-1, nitrocefin hydrolysis, epi-absorbance fluorescence. AID 1866. shares compounds with VIM-2 inh. inhibition, % at 5.6 µM;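 active means inhibition above that campaign's mean inhibition plus 3 SD, cut at about 0.46% in these data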
Target sequence (P62593 whole entry, looked up): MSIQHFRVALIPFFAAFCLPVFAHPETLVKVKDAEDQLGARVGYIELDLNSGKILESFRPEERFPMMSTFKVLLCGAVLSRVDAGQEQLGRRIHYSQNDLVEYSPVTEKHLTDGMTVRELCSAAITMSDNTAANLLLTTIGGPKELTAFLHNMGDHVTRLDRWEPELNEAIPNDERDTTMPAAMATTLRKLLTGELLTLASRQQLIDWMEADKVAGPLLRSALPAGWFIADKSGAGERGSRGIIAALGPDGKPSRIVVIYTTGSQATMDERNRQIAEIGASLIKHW
VIM-2 confirm 2: confirmation of P. aeruginosa VIM-2 metallo-beta-lactamase inhibitors | shares compounds with VIM-2 inh | purified VIM-2, nitrocefin hydrolysis, epi-absorbance | inhibition, % at 5.6 µM | 1,300 compounds, 96% hits;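 active means inhibition of the VIM-2 beta-lactamase enzyme above about 11% from the earlier first-round screen, limit read from the data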
Of the large screens only hits and unclear results are named; the others gave an inactive call (follow-up assays come after a bar, where shown). In the library only some 1.6% were active in any assay of this set; here they are far more common.

CCOc1cc(/C=C/c2cc(C(F)(F)F)[nH]c(=O)n2)ccc1O	none
COc1ccccc1C(c1nnnn1CCc1ccccc1)N1CCN(c2ccccc2)CC1 (configuration not stated)	none
CS(=O)(=O)N1c2ccccc2[C@]2(Br)C[C@H]3C(=O)N[C@@H](Cc4ccccc4)C(=O)N3[C@H]12	none (no result: IMP-1 inh-1, FID counter, VIM-2 inh)
CCOC(=O)c1c(N2CCCCC2)c2ccccc2[nH]c1=O	none
CCCN1CCN(C(=O)Cn2nc(CC)n3c(cc4sccc43)c2=O)CC1	VIM-2 inh 33 | IMP-1 inh-2 inactive | VIM-2 FRET inh inactive | TEM-1 inh inactive | VIM-2 confirm 2 39
COc1ccc(C2=Nn3c(nnc3-c3ccco3)SC2)cc1OC	VIM-2 inh 23 | IMP-1 inh-2 inactive | VIM-2 FRET inh inactive | TEM-1 inh inactive | VIM-2 confirm 2 31
O=c1c2ccccc2nnn1Cc1nnc(-c2ccccc2Br)o1	VIM-2 inh 17 | IMP-1 inh-2 inactive | VIM-2 FRET inh 21 | TEM-1 inh inactive | VIM-2 confirm 2 13
COc1ccc(C2=Nn3c(nnc3-c3ccccn3)SC2)cc1OC	VIM-2 inh 52 | IMP-1 inh-2 inactive | VIM-2 FRET inh inactive | TEM-1 inh inactive | VIM-2 confirm 2 67
CC(=O)[C@@H]1[C@@H]2C(=O)N(c3ccc(F)c(Cl)c3)C(=O)[C@@H]2C2c3ccccc3C=CN21 (some centres not stated)	none
CCOC(=O)N1CCN(S(=O)(=O)c2cc(Br)cnc2N)CC1	none
CCN(CC)CCCNC(=O)c1ccc2c(SCC(=O)O)c3c(nc2c1)CCC3	none
c1ccc2[nH]c(CN3CCN(c4ncnc5c4oc4ccccc45)CC3)nc2c1	VIM-2 inh 15 | IMP-1 inh-2 inactive | VIM-2 FRET inh inactive | TEM-1 inh inactive | VIM-2 confirm 2 27
C=CCNC(=O)c1cc2c(=O)n3cccc(C)c3nc2s1	VIM-2 inh 19 | IMP-1 inh-2 inactive | VIM-2 FRET inh inactive | TEM-1 inh inactive | VIM-2 confirm 2 26
COC(=O)c1c(NC(=O)C(=O)NCCCN2CCOCC2)sc2c1CC(C)(C)OC2	VIM-2 inh 13 | IMP-1 inh-2 inactive | VIM-2 FRET inh inactive | TEM-1 inh inactive | VIM-2 confirm 2 20
CCOC(=O)c1c(NC(=O)CSc2ncn[nH]2)sc(C(C)=O)c1C	VIM-2 inh 24 | IMP-1 inh-2 inactive | VIM-2 FRET inh inactive | TEM-1 inh inactive | VIM-2 confirm 2 32
Cc1ccc(C2=NN(C(=O)C3CCCO3)C(c3ccco3)C2)cc1 (configuration not stated)	VIM-2 inh 14 | IMP-1 inh-2 inactive | VIM-2 FRET inh 27 | TEM-1 inh inactive | VIM-2 confirm 2 17
CCOC(=O)c1sc2ncnc(N3CCN(c4ccc(OC)cc4)CC3)c2c1C	none
CCOC(=O)c1sc2nc(C)nc(NC3CCC(O)CC3)c2c1C (configuration not stated)	VIM-2 inh 23 | IMP-1 inh-2 inactive | VIM-2 FRET inh inactive | TEM-1 inh inactive | VIM-2 confirm 2 32
Cc1ccc(C(NC(=O)N2CCOCC2)C(Cl)(Cl)Cl)cc1F (configuration not stated)	none
Cc1cc(NCCCN)nc(-c2ccccc2O)n1	VIM-2 inh 36 | IMP-1 inh-2 inactive | VIM-2 FRET inh inactive | TEM-1 inh inactive | VIM-2 confirm 2 54
CN1C(=CC=C2C=C(I)C(=O)C(I)=C2)C(C)(C)c2ccccc21	none (no result: HCV core dimer)
CSS(=O)(=O)c1cccc2cccnc12	VIM-2 inh 38 | IMP-1 inh-2 inactive | VIM-2 FRET inh inactive | TEM-1 inh inactive | VIM-2 confirm 2 43
O=C(CN1CCN(C(=O)c2ccco2)CC1)Nc1ccc(Cl)c(S(=O)(=O)N2CCOCC2)c1	none
O=C(Nc1cccc2ncccc12)c1ccc([N+](=O)[O-])o1	none
Nc1c(C(=O)Nc2ccccc2F)sc2nc(-c3cccnc3)ccc12	none
O=C(c1ccc(Br)o1)N1N=C(c2ccc(Cl)cc2)CC1c1ccco1 (configuration not stated)	VIM-2 inh 12 | IMP-1 inh-2 inactive | VIM-2 FRET inh 30 | TEM-1 inh inactive | VIM-2 confirm 2 19
O=C(C1CCCO1)N1N=C(c2ccc(Br)cc2)CC1c1ccco1 (configuration not stated)	VIM-2 inh 18 | IMP-1 inh-2 inactive | VIM-2 FRET inh 57 | TEM-1 inh inactive | VIM-2 confirm 2 36
COc1ccc(OC)c(C2=Nn3c(nnc3-c3cc(OC)c(OC)c(OC)c3)SC2)c1	VIM-2 inh 13 | IMP-1 inh-2 inactive | VIM-2 FRET inh inactive | TEM-1 inh inactive | VIM-2 confirm 2 26
CCOC(=O)c1cnc2c(cnn2C)c1NCCCn1ccnc1	VIM-2 inh 75 | IMP-1 inh-2 inactive | VIM-2 FRET inh inactive | TEM-1 inh inactive | VIM-2 confirm 2 81
CCCc1cc(C(=O)N2CCCC(N3CCN(c4ccc(F)cc4)CC3)C2)no1 (configuration not stated)	none
COC(=O)c1c(NC(=O)C(=O)NCCCN2CCOCC2)sc2c1CCC2	VIM-2 inh 14 | IMP-1 inh-2 inactive | VIM-2 FRET inh inactive | TEM-1 inh inactive | VIM-2 confirm 2 25
CCOC(=O)N1CCN(C(=O)c2cccn3c(=O)c4c5c(sc4nc23)CCCC5)CC1	none
C=CCn1c2ccccc2c2nn(C)c(=S)nc21	VIM-2 inh 14 | IMP-1 inh-2 inactive | VIM-2 FRET inh inactive | TEM-1 inh inactive | VIM-2 confirm 2 17
CCN1CCN(c2cc(N3CCN(C(=O)c4ccco4)CC3)c3c4c(onc24)-c2ccccc2C3=O)CC1	VIM-2 inh 23 | IMP-1 inh-2 inactive | VIM-2 FRET inh inactive | TEM-1 inh inactive | VIM-2 confirm 2 21
CCc1ccc(CNC(=O)c2ccc3c(c2)NC(=O)C(N2CCOCC2)S3)cc1 (configuration not stated)	none
CCC(C)NC(=O)c1cc2c(=O)n3cccc(C)c3nc2s1 (configuration not stated)	VIM-2 inh 20 | IMP-1 inh-2 inactive | VIM-2 FRET inh inactive | TEM-1 inh inactive | VIM-2 confirm 2 27
CCOC(=O)N1CCN(C(=O)c2cc3c(=O)n4cccc(C)c4nc3s2)CC1	VIM-2 inh 16 | IMP-1 inh-2 inactive | VIM-2 FRET inh inactive | TEM-1 inh inactive | VIM-2 confirm 2 24
COc1ccc(C2=Nn3c(nnc3-c3ccccc3OC)SC2)cc1OC	VIM-2 inh 14 | IMP-1 inh-2 inactive | VIM-2 FRET inh inactive | TEM-1 inh inactive | VIM-2 confirm 2 27
COc1ccc(C2C(C#N)=C(N)N(c3sc4c(c3C#N)CCCC4)C3=C2C(=O)CC(C)(C)C3)cc1OC (configuration not stated)	none
CCOC(=O)c1sc(NC(=O)CCN2CCN(C)CC2)c(C(=O)OCC)c1C	VIM-2 inh 16 | IMP-1 inh-2 inactive | VIM-2 FRET inh inactive | TEM-1 inh inactive | VIM-2 confirm 2 48
Cn1c(N)c(C(=O)c2cc(-c3ccccn3)nc3ccccc23)c(=O)[nH]c1=O	VIM-2 inh 38 (no result: HCV core dimer) | IMP-1 inh-2 inactive | VIM-2 FRET inh inactive | TEM-1 inh inactive | VIM-2 confirm 2 42
